A short description of the assay: Antitumor activity against human KB3 cells after 96 hrs by MTT assay. It counts as functional, cell-based. The following applies: KB3, 96 h. In a few lines:
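Human KB-3 carcinoma cells exposed to increasing compound concentrations; viability read by MTT colorimetric assay after 96 h. Values are means of triplicate assays, expressed relative to untreated controls.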

SMILES strings stand for the structures.

Take `C=C(C)[C@H]1CC=C(C)[C@@]2(O)[C@@H]1[C@H](c1ccccc1Br)O[C@@H]2C(=O)OCC1CC1`: the IC50 was 50 µM. The molecule `C=C(C)[C@H]1CC=C(C)[C@@]2(O)[C@@H]1[C@H](c1cccc(Br)c1)O[C@@H]2C(=O)OCC` had a 50% inhibitory concentration (IC50) of 3 µM.

As for `C=C(C)[C@H]1CC(=O)C(C)=C2[C@@H](C(=O)OCC)O[C@@H](c3cccc(Br)c3)[C@@H]21`, the IC50 turned out to be 30 µM. With `C=C(C)[C@H]1CC=C(C)[C@@]2(O)[C@@H]1[C@H](c1ccccn1)O[C@@H]2C(=O)OC`, the half-inhibitory concentration (IC50) was 100 µM. On to `C=C(C)[C@H]1CC=C(C)C2=CO[C@@H](c3cccc4ccccc34)[C@@H]21`, for which the IC50 was > 100 µM.

Consider `C=C(C)[C@H]1CC=C(C)[C@@]2(O)[C@@H]1[C@H](c1ccccc1Br)O[C@@H]2C(=O)OCC`, for which the IC50 was 20 µM. With `C=C(C)[C@H]1CC=C(C)[C@@]2(O)[C@@H]1[C@H](c1ccccc1Br)O[C@@H]2C(=O)OCC1CCCC1`, the half-maximal inhibitory concentration (IC50) is > 100 µM. The result for `C=C(C)[C@H]1CC=C(C)[C@@]2(O)[C@@H]1[C@H](c1ccccc1Br)O[C@@H]2C(=O)O` reads > 100 µM.

As a reminder, the IC50 is the concentration needed to halve the response being measured. A high value points to weaker potency.

The values above are taken from ChEMBL document CHEMBL1153726, “Synthesis and anticancer activity of sclerophytin-inspired hydroisobenzofurans” (Bioorg Med Chem Lett, 2009).
